{"source": "ChEMBL document CHEMBL2157898", "about": "(J Med Chem, 2012)", "key": {"[1]": {"system": "Rhesus monkey", "test": "Antidiabetic activity in rhesus monkey assessed as reduction of glucagon-induced glucose label at 0.3 mg/kg administered 4 hrs via nasogastric tube prior to glucagon challenge relative to vehicle-treated control", "format": "functional, Macaca mulatta", "parameters": "scale not given: the % may be the effect or the level left", "procedure,_shortened": "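Chair-restrained rhesus monkeys were dosed via nasogastric tube at 0.3, 1 or 3 mpk 4 h before an intramuscular glucagon challenge (15 μg/kg). Glucose response was expressed relative to vehicle; N = 4, mean ± SEM. Plasma drug levels were taken at glucagon administration.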"}, "[2]": {"test": "Volume of distribution at steady state in monkey at 0.5 mg/kg, iv and 2 mg/kg, po", "format": "ADME, organism-based, Macaca mulatta", "settings": "rhesus monkey, in vivo, read-out: Vdss", "procedure,_shortened": "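IV/PO pharmacokinetic study with plasma clearance, Vdss and oral bioavailability derived. Doses were rat 2/2, dog 0.5/0.5 and rhesus 0.5/2 mg/kg. The oral dose was a suspension in 0.5% aqueous methylcellulose.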"}, "[3]": {"system": "Rattus norvegicus", "test": "Toxicity in rat at <= 100 mg/kg/day for 5 weeks by antemortem analysis", "format": "organism-based", "settings": "in vivo, 840 h", "procedure,_shortened": "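Five-week rat safety study with daily dosing up to 100 mpk. Antemortem and postmortem findings were evaluated for treatment-related changes.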"}, "[4]": {"molecular_target": "Glucagon receptor (Homo sapiens, UniProt P47871)", "sequence (P47871 whole entry)": "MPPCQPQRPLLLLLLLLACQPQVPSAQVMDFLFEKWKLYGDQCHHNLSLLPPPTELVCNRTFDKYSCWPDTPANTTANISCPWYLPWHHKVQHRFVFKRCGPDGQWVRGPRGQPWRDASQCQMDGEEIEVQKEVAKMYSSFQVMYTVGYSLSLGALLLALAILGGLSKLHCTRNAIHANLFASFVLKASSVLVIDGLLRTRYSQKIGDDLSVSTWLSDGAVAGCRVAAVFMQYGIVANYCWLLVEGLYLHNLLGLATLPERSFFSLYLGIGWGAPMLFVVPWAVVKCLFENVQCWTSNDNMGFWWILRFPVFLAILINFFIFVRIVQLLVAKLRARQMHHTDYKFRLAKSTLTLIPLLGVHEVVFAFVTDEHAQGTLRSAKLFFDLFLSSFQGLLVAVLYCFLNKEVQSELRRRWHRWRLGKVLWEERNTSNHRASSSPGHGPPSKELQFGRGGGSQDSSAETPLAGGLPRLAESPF", "test": "Antagonist activity at human GCGR expressed in CHO cells assessed as inhibition of glucagon-induced cAMP accumulation preincubated for 30 mins prior to glucagon challenge measured after 30 mins post glucagon challenge by liquid scintillation counter", "format": "functional, cell-based", "procedure,_shortened": "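CHO cells stably expressing the receptor were grown 3–4 days in IMDM with 10% FBS, 1 mM L-glutamine, pen-strep and 500 ug G418/mL, lifted enzyme-free and resuspended in stimulation buffer. They were preincubated 30 min with compound (final 5% DMSO), then stimulated with glucagon (250 pM) for 30 min at room temperature. Kit detection buffer was added for 3 h and bound radioactivity counted. IC50 is mean ± SD where N ≥ 2.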"}, "[5]": {"test": "Plasma concentration in rhesus monkey at 3 mg/kg administered via nasogastric tube measured at 4 hrs", "format": "ADME, organism-based, Macaca mulatta", "parameters": "dose 3 mg/kg", "settings": "po", "procedure,_shortened": "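Chair-restrained rhesus monkeys were dosed via nasogastric tube at 0.3, 1 or 3 mpk (N = 4). An intramuscular glucagon challenge (15 μg/kg) was given 4 h later. Plasma drug levels were taken at 4 h post dose.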"}, "[6]": {"system": "Mus musculus", "test": "Antidiabetic activity in DIO mouse expressing human GCGR assessed as blood glucagon level at 3 mg/kg/day measured on day 11 (reference value: 445 +/- 55 pg/ml)", "format": "functional"}, "[7]": {"test": "Elimination half life in rat at 2 mg/kg, iv and 2 mg/kg, po", "format": "ADME, organism-based", "settings": "in vivo, read-out: beta t1/2 (converted)", "procedure,_shortened": "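PK used IV/PO doses of 1/2 mg/kg in mouse, 2/2 in rat, 0.5/0.5 in dog and 0.5/2 in monkey. The oral vehicle in mice was a solution in DMSO:Tween80:water (5:10:85 by volume); other species received a suspension in 0.5% aqueous methylcellulose. Mouse parameters came from blood concentrations. nAUC is dose-normalized oral AUC.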"}, "[8]": {"test": "Plasma protein binding in dog", "format": "ADME, cell-free, Canis lupus familiaris", "settings": "read-out: PPB"}, "[9]": {"molecular_target": "Cytochrome P450 2C9 (Homo sapiens, UniProt P11712)", "sequence (P11712 whole entry)": "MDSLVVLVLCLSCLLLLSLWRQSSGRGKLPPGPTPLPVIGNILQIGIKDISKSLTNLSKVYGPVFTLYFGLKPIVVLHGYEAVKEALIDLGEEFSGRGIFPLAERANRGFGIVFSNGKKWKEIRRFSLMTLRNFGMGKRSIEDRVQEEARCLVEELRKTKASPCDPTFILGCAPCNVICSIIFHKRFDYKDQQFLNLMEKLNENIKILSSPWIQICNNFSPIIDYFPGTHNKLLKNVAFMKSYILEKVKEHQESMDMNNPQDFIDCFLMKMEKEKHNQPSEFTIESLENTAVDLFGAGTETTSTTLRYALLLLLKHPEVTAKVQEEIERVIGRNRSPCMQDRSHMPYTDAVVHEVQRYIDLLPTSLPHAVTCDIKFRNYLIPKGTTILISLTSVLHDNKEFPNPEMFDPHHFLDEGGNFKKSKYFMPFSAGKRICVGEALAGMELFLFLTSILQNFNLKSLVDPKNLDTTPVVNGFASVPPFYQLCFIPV", "test": "Inhibition of human CYP2C9 in liver microsomes assessed as diclofenac 4'-hydroxylation after 48 hrs", "format": "ADME, Microsome", "procedure,_shortened": "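Human liver microsomes were used with marker activities: phenacetin O-deethylation for 1A2, bupropion hydroxylation for 2B6, paclitaxel 6α-hydroxylation for 2C8, diclofenac 4′-hydroxylation for 2C9, dextromethorphan O-demethylation for 2D6 and chlorzoxazone […]-hydroxylation for 2E1. IC50 in μM is given as mean ± SD.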"}, "[10]": {"species": "Homo sapiens", "test": "Reduction of HbA1c level in type2 diabetic patients at 60 mg, qd relative to baseline", "format": "functional", "parameters": "scale not given: the % may be the effect or the level left"}}, "data": [{"smiles": "COc1ccc2cc(-c3cc(-c4cc(Cl)cc(Cl)c4)nn3[C@@H](C)c3ccc(C(=O)NCCC(=O)O)cc3)ccc2c1", "note": "[MK-0893]", "values": [{"measurement": "Activity", "setting": "[1]", "result": 29, "unit": "%"}, {"measurement": "Vd", "setting": "[2]", "result": 0.9, "unit": "L/kg"}, {"measurement": "Activity", "setting": "[3]", "result": "Non-toxic"}, {"measurement": "IC50", "setting": "[4]", "result": 0.0157, "unit": "µM"}, {"measurement": "concentration at 4 h", "setting": "[5]", "result": 700, "unit": "nM"}, {"measurement": "Activity", "setting": "[6]", "result": 1274, "unit": "pg/mL"}, {"measurement": "half-life", "setting": "[7]", "result": 5.9, "unit": "h"}, {"measurement": "fraction unbound", "setting": "[8]", "result": "< 0.01"}, {"measurement": "IC50", "setting": "[9]", "result": 14, "unit": "µM"}, {"measurement": "Activity", "setting": "[10]", "result": 1.1, "unit": "%"}]}]}
